These results are taken from ChEMBL document CHEMBL4513216, “Probing the Open Global Health Chemical Diversity Library for Multistage-Active Starting Points for Next-Generation Antimalarials” (ACS Infect Dis, 2020).

A short description of this data set: Toxicity liver stage against HepG2, at 10uM. The class given is cell-based. More on the design: test concentration 10 uM, cell line HepG2-A16-CD81EGFP. As to conditions: human, HepG2-A16-CD81EGFP cells; read-out: INHIBITION
In short, it runs like this: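 Uninfected HepG2-A16-CD81EGFP cells, 3 × 10^3 per well, 1536-well, plated on prespotted compound at 10 μM final, parasite-free screening media added to match infected plates; puromycin 10 μM positive, DMSO 0.5% negative; run in parallel with 48 h PbLuc assay at 37 °C, 5% CO2; viability by CellTiter-Glo luminescence, normalized to controls.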
Take `COc1ccc(CN[C@@H]2CO[C@H](CNC(=O)NC(C)C)[C@H]2O)cc1`: the cytotoxicity at 10 µM is -4.7%. For the compound `O=C(COc1coc(CN2CCCC2)cc1=O)Nc1ccc(Cl)c(Cl)c1`, the cytotoxicity at 10 µM amounted to 0.0723%.

For the compound `O=C(NC1CC(=O)N(C2CC2)C1)c1cccs1` (stereo not given), the cytotoxicity at 10 µM amounted to 17.5%. In the case of `COc1nn(C)cc1C(=O)NCC(OC)c1ccccc1C` (stereo not given) it was -8.32%. To `O=S(=O)(Nc1cnn(C2CCOCC2)c1)c1ccc(F)c(F)c1` belongs 6.04%.

For the compound `CCN(c1ccc(C(=O)NCCCN2CCCC2)cc1)S(=O)(=O)CC`, the cytotoxicity at 10 µM was -3.29%. To `Cc1noc(C)c1-c1cc(CCC2CN(C(=O)CN)CCO2)ncn1` (stereo not given) belongs 2.89%; to `COCC(=O)N1CCC([C@@H]2C[C@H](C(F)(F)F)n3nc(C)cc3N2)CC1`, -33.6%; to `CC(=O)N1CCC(C(=O)N2CCCC(Cc3ccccn3)C2)CC1` (stereo not given), 6.97%. In the case of `CC(=O)N1CCC(c2cc(Nc3ncccn3)nc(C)n2)C1` (stereo not given) it was -27.7%.

Take `CC(=O)N1CCN(C(C)C)CC(COc2ccccc2)C1` (stereo not given): the cytotoxicity at 10 µM is -28.8%. In the case of `CCNC(=O)c1cccc(CNC(=O)c2cnc(C(C)(C)C)s2)c1` it was -0.969%. To `c1cnn(CC2CN(c3ncnc4c3CCC4)CCO2)c1` (stereo not given) belongs 31.2%; to `CC(=O)N1CCC(NC(=O)CN2CCCc3c(C)ccc(F)c32)CC1`, -5.82%; to `CN1CCN(CCOc2ccc(NC(=O)c3ccoc3)cc2)CC1`, -2.09%. In the case of `O=C(c1sccc1Br)N1CCOCC1` it was -2.34%; in that of `CC(=O)NCCCNC(=O)N(C)C(C)Cc1ccc(Cl)cc1` (stereo not given), 0.866%; in that of `c1csc(-c2nc(CN3CCN(c4cnccn4)CC3)co2)c1`, -5.67%. Take `COc1cc2c(cc1OC)CN(C(=O)Cn1nc(C)cc1C)CC2`: the cytotoxicity at 10 µM stood at 1.29%. To `O=C1CC[C@H](C(=O)N(Cc2cccc(Br)c2)C2CC2)N1` belongs 7.24%; to `CC(C)(C)c1n[nH]c(C2CN(Cc3ncc[nH]3)CCO2)n1` (stereo not given), 3.01%. To `Cc1c(NCCCOc2cccc(C#N)c2)cccc1C(N)=O` belongs -0.572%. To `COC(=O)CNC(=O)C1CCN(S(C)(=O)=O)CC1` belongs 2.91%. As to `Cc1nc(C)n(CC2CN(CCc3cccs3)CCO2)n1` (stereo not given), the cytotoxicity at 10 µM is 7.12%. To `CSC1(CNc2ccc(Br)cn2)CCOCC1` belongs -9.99%; to `Cc1nc(C2(NCc3cccc(F)c3F)CCCCC2)no1`, 0.749%.

For `O=C(CCc1ccc(Br)cc1)NCCc1nnc[nH]1`, the cytotoxicity at 10 µM is 2.7%. In the case of `CC(C)NC(=O)C(C)S(=O)(=O)c1cc2c(cc1Cl)OCCO2` (stereo not given) it was -3.25%; in that of `Cc1ccccc1CNC(=O)CNc1ccc(OC2CCOC2)cc1` (stereo not given), 2.77%; in that of `CCOc1ccc(C(=O)N(Cc2cnn(C)c2)C(C)C)cc1`, 13.4%. In the case of `CC(C)(NS(C)(=O)=O)c1nc(-c2ccc(F)c(F)c2)no1` it was -1.49%. To `Cc1nn(C)c(C)c1C1COCCN1c1ncnc2sccc12` (stereo not given) belongs 2.84%. For the compound `O=C(C1CCCN(C2CCOCC2)C1)N1CCc2ncccc2C1` (stereo not given), the cytotoxicity at 10 µM is 4.21%. To `COc1cccc(CN2CCCC3(CCN(C(CO)CO)C3)C2)c1` (stereo not given) belongs -5.96%; to `COc1ccc(CN2C[C@@H](CN(C)C)[C@@H](CO)C2)cc1CN1CCCC1`, 4.59%. To `Cc1noc2ncc(C(=O)N(CC3CCOC3)C3CC3)cc12` (stereo not given) belongs -6.64%. With `Cc1nc(CNCC2CCCN2c2cccnn2)cs1` (stereo not given), the cytotoxicity at 10 µM was -6.26%. To `COc1ccc(OCCNCc2c(C)nn(C)c2N(C)C)cc1` belongs -6.63%; to `CC1c2ncc(COc3cccnc3)n2CCN1C(=O)C1=CCCC1` (stereo not given), -2.59%; to `O=C(CCN1C[C@H]2CC[C@@H]1C2)N1CCN(c2cccc(Cl)c2)C(=O)C1`, 1.4%.
